Experimental data from paper PMC6057249 (The Indian Journal of Medical Research, 2018).
Values after ≈ are worked out from the molar mass of the structure shown. Values joined by “and” are separate entries in the source; they are usually repeats but may differ in a detail not shown here. Equal entries are not always repeated. Where two headings read alike, the source gives them in different places. Bridge positions count the residues as written; N and C are the ends. Square brackets hold non-standard residues; d marks the D form. Peptide text beside a SMILES is read from it. * marks the point of attachment. X1 = CC[C@H](C)CCCCC(=O)*; Dab = NCC[C@H](N)C(=O)O

Legend:
[1] = cited from earlier work
[2] = tested on: MDR Gram-negative infections; experiment: Bacteriological profile and clinical outcome of patients on colistin monotherapy; assay type: in vivo, human; conditions: 1-2 MU i.v. every 8 h
In short: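 ICU patients >12 yr with normal renal function and bloodstream infection by an MDR Gram-negative organism susceptible only to colistin. They received colistin monotherapy as CMS by 1-h i.v. infusion every 8 h, without a loading dose, for […]. Follow-up cultures were taken. Exclusions were expected survival <72 h, pregnancy, burns >20% of body surface, and cystic fibrosis.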

[3] = assay type: in vivo, human; conditions: for AUC after 5th dose: individual patients, steady state, plasma, AUC0-8; for average steady-state concentration (Css, avg) of formed colistin, median: six patients receiving 2 MU q8h, no loading dose
In short: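 CMS was given by 1-h i.v. infusion every 8 h. Heparinized venous blood was drawn pre-dose, at end of infusion, then 30 min and 1.5, 2, 4, 6, 8 h after dose 1 and dose 5 (steady state). Plasma (200 μl) was stored at −80°C. CMS was acid-hydrolysed (5% formic acid, 30 min), and colistin A+B were quantified by UHPLC-MS/SRM against a reserpine internal standard. Values are total colistin, with outliers omitted.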

Acinetobacter baumannii = experiment: MIC for colistin by E-test; assay type: cell-based; conditions: isolate of the individual patient
In short: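 Organisms came from positive cultures of ICU patients with MDR Gram-negative bloodstream infection and were identified and susceptibility-tested. Colistin MIC for each patient's isolate was determined by E-test per the manufacturer's instructions.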

[4] = stored plasma samples; to be estimated within four months; ref [17]; cited from earlier work

| Molecule | apparent terminal t1/2 ([1]; 2 MU dosage regimen, ref Imberti et al [10]) [h] | t1/2 ([1]; after 2.8 MU dosage, ref Markou et al [11]) [h] | Vd ([1]; cystic fibrosis patients, single dose, ref [17]) | Vd ([1]; cystic fibrosis patients, steady state, ref [17]) | Vd ([1]; other Indian study, after both the single dose and at steady state, ref [7]) | Vd ([1]; other studies, ref [10]) [L/kg] | follow up cultures ([2]; all nine patients) | patients who did not survive ([2]; nine patients) [per cent] | terminal half-life, range ([3]; 2 MU i.v. every 8 h, after 1st dose) [h] | terminal half-life, range ([3]; 2 MU i.v. every 8 h, after 5th dose) [h] | AUC after 5th dose ([3]; 1 MU i.v. every 8 h) | AUC after 5th dose ([3]; 2 MU i.v. every 8 h) | Vd for a majority of patients ([3]; patients of this study) | average steady-state concentration (Css, avg) of formed colistin, median ([3]; after 1st dose) [ng/mL] | average steady-state concentration (Css, avg) of formed colistin, median ([3]; after 5th dose) [ng/mL] | MIC (Acinetobacter baumannii) [µg/mL] | stability in stored samples (conversion of CMS to colistin) [4] |
| --- | --- | --- | --- | --- | --- | --- | --- | --- | --- | --- | --- | --- | --- | --- | --- | --- | --- |
| CC[C@H](C)CCCCC(=O)N[C@@H](CCN)C(=O)N[C@H](C(=O)N[C@@H](CCN)C(=O)N[C@H]1CCNC(=O)[C@H]([C@@H](C)O)NC(=O)[C@H](CCN)NC(=O)[C@H](CCN)NC(=O)[C@H](CC(C)C)NC(=O)[C@@H](CC(C)C)NC(=O)[C@H](CCN)NC1=O)[C@@H](C)O [colistin] (X1-[Dab]T[Dab][Dab][Dab][dL]L[Dab][Dab]T; lactam 4-C) | 5.9 ± 2.6 | 7.4 ± 1.7 | 0.09 (0.02) l/kg | 0.09 (0.03) l/kg | 0.3 (0.2-0.5) l/kg | 1.5 ± 1.1 | sterile | 30 | 4.7 to 9.84 | 2.72 to 8.5 | 5.4 mg·h/L and 8.5 mg·h/L and 3.5 mg·h/L | 15.8 mg·h/L and 6.0 mg·h/L and 4.4 mg·h/L | more than 1.0 l/kg | 570 | 720 | 0.125 (≈ 0.107 µM) | – |
| colistin methanesulphonate [CMS] | – | – | – | – | – | – | – | – | – | – | – | – | – | – | – | – | unstable |
